# Experiments:
# Assay type in all cases: functional
# Rattus norvegicus [1] = experiment: Inhibition of carrageenan-induced rat's paw edema (CPE) after peroral administration of 100 mg/kg dose.; conditions: route oral
# Method in brief: (§1)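 Male Wistar rats (about 150 g) were dosed orally with compound suspended in 5% arabic gum, 1 h before a subplantar hind-paw injection of 0.1 mL saline. The irritant was 1% zymosan for 33 or 1% λ-carrageenin for 34. Paw volume was measured by plethysmograph before dosing and at 4 h (zymosan) or 3 h (carrageenin). Swelling is relative to initial volume, as mean ± SEM. % inhibition is versus the control group's mean swelling.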
# Rattus norvegicus [2] = experiment: Antiinflammatory activity on Carrageenan rat's paw edema(CPE) after peroral administration of 100 mg/kg dose with control swelling of 64.2%; conditions: route oral
# Rattus norvegicus [3] = experiment: Compound was tested for the inhibition of rat reversed passive Arthus pleurisy after peroral administration of 100 mg/kg dose at 0.94 mL of exudate volume with 0.86 mL of control (injected intrapleurally); conditions: route oral
# Method in brief: (§2)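 Male Wistar rats (about 250 g) were given compound orally before the antiserum. Under ether anesthesia, 0.2 mL rabbit anti-egg albumin antiserum was injected intrapleurally. After 30 min, egg albumin (15 mg/100 g body weight in 0.1 mL saline) was given iv. Rats were killed 4.5 h later and the thoracic cavity was rinsed with 5 mL saline. Exudate volume and infiltrated cell number were measured, with inhibition % versus controls as mean ± SEM.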
# Rattus norvegicus [4] = experiment: Inhibition of Zymosan-induced rat's paw edema(ZPE) after peroral administration of 100 mg/kg dose.; conditions: route oral; method in brief: as §1
# Rattus norvegicus [5] = experiment: Antiinflammatory activity on Zymosan-induced rat's paw edema(ZPE) after peroral administration of 100 mg/kg dose with control swelling of 71.7%; conditions: route oral
# Method in brief: (§3)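 Male Wistar rats weighing about 150 g were dosed orally with compound suspended in 5% arabic gum. 1 h later, 1% zymosan in 0.1 mL saline was injected subplantarly into the hind paw. Paw volume was measured by plethysmograph before dosing and 4 h after zymosan, with edema as the volume difference. Inhibition % was derived from mean swelling versus the control group.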
# Rattus norvegicus [6] = experiment: Compound was tested for the inhibition of rat reversed passive Arthus pleurisy after peroral administration of 100 mg/kg dose at 4.35*10e6 no of cells with 3.62*10e6 cells of control; conditions: route oral
# Method in brief: (§4)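 Male Wistar rats (about 250 g) under ether received 0.2 mL rabbit anti-egg-albumin antiserum intrapleurally. Thirty min later they got 15 mg EA/100 g body weight in 0.1 mL saline iv. Compounds were given orally beforehand. Rats were killed 4.5 h after induction and the thoracic cavity rinsed with 5 mL saline. Exudate volume and infiltrated cell count were read as mean ± SE. % inhibition is versus control.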
# Rattus norvegicus [7] = experiment: Antiinflammatory activity on Zymosan-induced rat's paw edema(ZPE) after peroral administration of 100 mg/kg dose with control swelling of 62.8%; conditions: route oral; method in brief: as §3
# Rattus norvegicus [8] = experiment: Compound was tested for the inhibition of rat reversed passive Arthus pleurisy after peroral administration of 100 mg/kg dose at 4.66*10e6 no of cells with 5.72*10e6 cells of control; conditions: route oral; method in brief: as §4
# Rattus norvegicus [9] = experiment: Antiinflammatory activity on Carrageenan rat's paw edema(CPE) after peroral administration of 100 mg/kg dose with control swelling of 68.1%; conditions: route oral
# Rattus norvegicus [10] = experiment: Compound was tested for the inhibition of rat reversed passive Arthus pleurisy after peroral administration of 100 mg/kg dose at 0.65 mL of exudate volume with 0.84 mL of control (injected intrapleurally); conditions: route oral; method in brief: as §2
# Rattus norvegicus [11] = experiment: Compound was tested for the inhibition of rat reversed passive Arthus pleurisy after peroral administration of 100 mg/kg dose at 0.63 mL of exudate volume with 0.84 mL of control (injected intrapleurally); conditions: route oral; method in brief: as §2
# Rattus norvegicus [12] = experiment: Compound was tested for the inhibition of rat reversed passive Arthus pleurisy after peroral administration of 100 mg/kg dose at 4.63*10e6 no of cells with 5.72*10e6 cells of control; conditions: route oral; method in brief: as §4
# Rattus norvegicus [13] = experiment: Antiinflammatory activity on Carrageenan rat's paw edema(CPE) after peroral administration of 3 mg/kg dose with control swelling of 75.8%; conditions: route oral
# Rattus norvegicus [14] = experiment: Compound was tested for the inhibition of Carrageenan rat's paw edema(CPE) after peroral administration of 10 mg/kg dose; conditions: Rattus norvegicus, po
# Rattus norvegicus [15] = experiment: Compound was tested for the inhibition of Zymosan-induced rat's paw edema(ZPE) after peroral administration of 30 mg/kg dose; conditions: route oral; method in brief: as §3
# Rattus norvegicus [16] = experiment: Antiinflammatory activity on Zymosan-induced rat's paw edema(ZPE) after peroral administration of 3 mg/kg dose with control swelling of 55.1%; conditions: route oral; method in brief: as §3
# Rattus norvegicus [17] = experiment: Compound was tested for the inhibition of arachidonic acid-induced rat's paw edema(APE) after peroral administration of 10 mg/kg dose with control swelling of 51.6%; conditions: route oral
# Method in brief: (§5)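 Test: arachidonic acid paw edema in male Wistar rats of about 150 g. Oral dosing in 5% arabic gum came 1 h before subplantar injection of 1% arachidonic acid sodium salt in 0.1 mL saline into the hind paw. Plethysmograph paw volume was read before dosing and 1 h post-irritant, and edema = volume difference. % inhibition was taken from mean swelling against controls.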
# Rattus norvegicus [18] = experiment: Antiinflammatory activity on Zymosan-induced rat's paw edema(ZPE) after peroral administration of 100 mg/kg dose with control swelling of 55.1%; conditions: route oral; method in brief: as §3
# Rattus norvegicus [19] = experiment: Antiinflammatory activity on Zymosan-induced rat's paw edema(ZPE) after peroral administration of 10 mg/kg dose with control swelling of 55.1%; conditions: route oral; method in brief: as §3
# Rattus norvegicus [20] = experiment: Compound was tested for the inhibition of Zymosan-induced rat's paw edema(ZPE) after peroral administration of 10 mg/kg dose; conditions: po; method in brief: as §3
# Rattus norvegicus [21] = experiment: Compound was tested for the inhibition of arachidonic acid-induced rat's paw edema(APE) after peroral administration of 10 mg/kg dose; conditions: route oral; method in brief: as §5
# Rattus norvegicus [22] = experiment: Compound was tested for the inhibition of Carrageenan rat's paw edema(CPE) after peroral administration of 3 mg/kg dose; conditions: route oral
# Rattus norvegicus [23] = experiment: Compound was tested for the inhibition of Zymosan-induced rat's paw edema(ZPE) after peroral administration of 3 mg/kg dose; conditions: route oral; method in brief: as §3
# Rattus norvegicus [24] = experiment: Antiinflammatory activity on Carrageenan rat's paw edema(CPE) after peroral administration of 10 mg/kg dose with control swelling of 75.8%; conditions: route oral
compound,measurement,setting,value
CN(C)CCNC(=O)c1c(O)c2cccnc2n(-c2ccccc2)c1=O,inhibition in vivo at 100 mg/kg,Rattus norvegicus [1],18.4%
same,Swelling,Rattus norvegicus [2],52.4%
same,inhibition in vivo at 100 mg/kg,Rattus norvegicus [3],-10.4%
same,inhibition in vivo at 100 mg/kg,Rattus norvegicus [4],22.6%
same,Swelling,Rattus norvegicus [5],55.5%
same,inhibition in vivo at 100 mg/kg,Rattus norvegicus [6],-16.6%
Cc1ccc(NC(=O)c2c(O)c3cccnc3n(-c3ccccc3)c2=O)cc1,Swelling,Rattus norvegicus [7],65%
same,inhibition in vivo at 100 mg/kg,Rattus norvegicus [1],2.2%
same,inhibition in vivo at 100 mg/kg,Rattus norvegicus [8],21.5%
same,inhibition in vivo at 100 mg/kg,Rattus norvegicus [4],-3.5%
same,Swelling,Rattus norvegicus [9],66.6%
same,inhibition in vivo at 100 mg/kg,Rattus norvegicus [10],22.4%
O=C(Nc1ccccc1)c1c(O)c2cccnc2n(-c2ccccc2)c1=O,inhibition in vivo at 100 mg/kg,Rattus norvegicus [1],-15%
same,Swelling,Rattus norvegicus [2],73.8%
same,inhibition in vivo at 100 mg/kg,Rattus norvegicus [4],4.6%
same,Swelling,Rattus norvegicus [5],68.4%
COc1cccc(NC(=O)c2c(O)c3cccnc3n(-c3ccccc3)c2=O)c1,Swelling,Rattus norvegicus [7],59.2%
same,inhibition in vivo at 100 mg/kg,Rattus norvegicus [11],26.9%
same,inhibition in vivo at 100 mg/kg,Rattus norvegicus [1],20.7%
same,inhibition in vivo at 100 mg/kg,Rattus norvegicus [4],5.7%
same,Swelling,Rattus norvegicus [9],54%
same,inhibition in vivo at 100 mg/kg,Rattus norvegicus [12],22.1%
CN1C(C(=O)Nc2ccccn2)=C(O)c2ccccc2S1(=O)=O [PIROXICAM],Swelling,Rattus norvegicus [13],34.4%
same,inhibition in vivo at 10 mg/kg,Rattus norvegicus [14],66%
same,inhibition in vivo at 30 mg/kg,Rattus norvegicus [15],8.7%
same,Swelling,Rattus norvegicus [16],53.9%
same,Swelling,Rattus norvegicus [17],42.7%
same,Swelling,Rattus norvegicus [18],50.3%
same,Swelling,Rattus norvegicus [19],61.7%
same,inhibition in vivo at 10 mg/kg,Rattus norvegicus [20],9.4%
same,inhibition in vivo at 10 mg/kg,Rattus norvegicus [21],17.2%
same,inhibition in vivo at 3 mg/kg,Rattus norvegicus [22],54.6%
same,inhibition in vivo at 3 mg/kg,Rattus norvegicus [23],2.2%
same,Swelling,Rattus norvegicus [24],25.8%

# Reference: ChEMBL document CHEMBL1126267, “A novel synthesis and potent antiinflammatory activity of 4-hydroxy-2(1H)-oxo-1-phenyl-1,8-naphthyridine-3-carboxamides” (1992)
